What all share (format): functional
Test [1] relates to MDA-MB-231. Description: Growth inhibition of human MDA-MB-231 cells at 10 uM after 48 hrs by SRB assay. Conditions: MDA-MB-231, 48 h, read-out: GI. The procedure, abridged: (§1)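 NCI-60 primary one-dose screen run at the US NCI, with human tumour lines from nine cancer types. Compound added once at 10^-5 M, followed by 48 h incubation. End point was sulforhodamine B protein staining read spectrophotometrically. Result given as percent growth of treated cells against untreated controls, reported as % growth inhibition.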
For orientation: The SRB assay estimates cell density from bound dye.

In test [2] the test system is HL-60(TB). The test is described as follows: Growth inhibition of human HL-60(TB) cells at 10 uM after 48 hrs by SRB assay. Conditions: HL-60, 48 h, read-out: GI. In outline:
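NCI 60-cell-line primary screen: compound added at single concentration 10^-5 M, cultures incubated 48 h; end point by sulforhodamine B protein staining read spectrophotometrically; result given as growth percentage of treated versus untreated control cells, reported as % growth inhibition.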

Test [3] relates to MCF7. The test is described as follows: Growth inhibition of human MCF7 cells at 10 uM after 48 hrs by SRB assay. As to conditions: MCF7, 48 h, read-out: GI. The procedure, abridged: as §1
Test [4] relates to NCI-H23. The test is described as follows: Growth inhibition of human NCI-H23 cells at 10 uM after 48 hrs by SRB assay. As to conditions: NCI-H23, 48 h, read-out: GI. In outline:
as §1

The subject of test [5] is 786-0. Description: Growth inhibition of human 786-0 cells at 10 uM after 48 hrs by SRB assay. Conditions: 786-0, 48 h, read-out: GI. In outline:
(§2)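 NCI primary one-dose screen. A single concentration of 10^-5 M was added to the cell culture, followed by 48 h incubation and an SRB protein-dye endpoint read spectrophotometrically. Results are growth percentage relative to untreated control cells, reported as % growth inhibition.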

Test [6] concerns PC-3. The test is described as follows: Growth inhibition of human PC3 cells at 10 uM after 48 hrs by SRB assay. As to conditions: PC-3, 48 h, read-out: GI. In outline:
as §1

Test [7] relates to SR. Description: Growth inhibition of human SR cells at 10 uM after 48 hrs by SRB assay. Conditions: read-out: GI. In outline:
as §1

Test [8] in a line: Growth inhibition of human OVCAR8 cells at 10 uM after 48 hrs by SRB assay. As to conditions: OVCAR-8, 48 h, read-out: GI. The procedure, abridged:
as §1

Test [9] is described as follows: Growth inhibition of human HCT15 cells at 10 uM after 48 hrs by SRB assay. As to conditions: HCT-15, 48 h, read-out: GI. The procedure, abridged:
as §1

Test [10] concerns NCI-H322M. Description: Growth inhibition of human NCI-H322M cells at 10 uM after 48 hrs by SRB assay. Conditions: read-out: GI. In outline: as §1
Test [11] relates to K562. Description: Growth inhibition of human K562 cells at 10 uM after 48 hrs by SRB assay. As to conditions: K562, 48 h, read-out: GI. The procedure, abridged: as §1
Test [12] can be described thus: Growth inhibition of human LOXIMVI cells at 10 uM after 48 hrs by SRB assay. Conditions: LOX IMVI, read-out: GI. In outline: as §1
The subject of test [13] is ACHN. The test is described as follows: Growth inhibition of human ACHN cells at 10 uM after 48 hrs by SRB assay. Conditions: read-out: GI. In outline:
as §2

In test [14] the test system is SF-268. Description: Growth inhibition of human SF268 cells at 10 uM after 48 hrs by SRB assay. As to conditions: SF-268, 48 h, read-out: GI. In outline:
as §1

The test system of test [15] is T47D. The test is described as follows: Growth inhibition of human T47D cells at 10 uM after 48 hrs by SRB assay. Conditions: read-out: GI. The procedure, abridged:
as §1

Test [16] is described as follows: Growth inhibition of human MOLT4 cells at 10 uM after 48 hrs by SRB assay. As to conditions: MOLT-4, 48 h, read-out: GI. The procedure, abridged:
as §1

Test [17] concerns A498. The test is described as follows: Growth inhibition of human A498 cells at 10 uM after 48 hrs by SRB assay. Conditions: A498, 48 h, read-out: GI. In outline: as §2
Test [18] is described as follows: Growth inhibition of human OVCAR4 cells at 10 uM after 48 hrs by SRB assay. Conditions: OVCAR-4, 48 h, read-out: GI. In outline: as §1
Test [19] concerns NCI-H460. Description: Growth inhibition of human NCI-H460 cells at 10 uM after 48 hrs by SRB assay. Conditions: NCI-H460, 48 h, read-out: GI. The procedure, abridged:
as §1

In test [20] the test system is SK-MEL-2. The test is described as follows: Growth inhibition of human SK-MEL-2 cells at 10 uM after 48 hrs by SRB assay. As to conditions: SK-MEL-2, 48 h, read-out: GI. In outline:
as §1

In test [21] the test system is CAKI-1. The test is described as follows: Growth inhibition of human CAKI-1 cells at 10 uM after 48 hrs by SRB assay. Conditions: CAKI-1, 48 h, read-out: GI. The procedure, abridged: as §2

Molecules are shown by their SMILES.

Take `Cc1ccc(C(=O)Nc2ccc(Cl)cc2C(=O)NCc2ccccc2)cc1`: the inhibition of growth at 10 µM is under 10% in test [1]; 49% in [2]; 47% in test [3]; under 10% in test [4]; under 10% in test [5]; 24% in [6]. The inhibition of growth at 10 µM in [7] is 63%; in test [8], 13%; in [9], 43%; in [10], under 10%; in [11], 70%; in [12] it was 21%. Besides, the inhibition of growth at 10 µM is 14% in test [13]; under 10% in test [14]; under 10% in [15]; 49% in test [16]; 21% in test [17]; 21% in test [18]. The inhibition of growth at 10 µM in [19] is under 10%; in test [20], 49%; in test [21], 23%.
As to `Cc1ccc(-c2nc3ccc(Cl)cc3c(=O)n2NC(=O)CNN)cc1`, the inhibition of growth at 10 µM in test [1] is 62%; in [2], 12%; in [3], 22%; in test [4], 13%; in test [5], 22%; in [6], 33%. In addition, the inhibition of growth at 10 µM in test [7] stood at 13%; in [8] it was 23%; in [9] it was 16%; in test [10], 29%; in test [11] it was 11%; in test [12] it was 27%. Further, the inhibition of growth at 10 µM was 42% in [13]; 28% in [14]; 52% in test [15]; under 10% in [16]; 46% in test [17]; 80% in [18]. For the same compound, the values for the inhibition of growth at 10 µM in [19], in [20] and in test [21] were 49%, under 10% and 35%, respectively.
Take `Cc1ccc(-c2nc3ccc(Cl)cc3c3nnnn23)cc1`: the inhibition of growth at 10 µM in [1] is 27%; in [2] it was under 10%; in [3], under 10%; in test [4] it was under 10%; in test [5], under 10%; in [6], 18%. Besides, the inhibition of growth at 10 µM was under 10% in test [7]; under 10% in [8]; under 10% in test [9]; under 10% in [10]; 11% in [11]; under 10% in [12]. In addition, the inhibition of growth at 10 µM in test [13] was under 10%; in test [14], under 10%; in test [15], 23%; in [16], under 10%; in test [17] it was 11%; in test [18] it was under 10%. Besides, the results for the inhibition of growth at 10 µM in [19], in test [20] and in test [21] were under 10%, under 10% and 25%, respectively.
On to `Cc1ccc(-c2nc3ccc(Cl)cc3c3nnc(S)n23)cc1`, for which the inhibition of growth at 10 µM in test [1] was 16%; in test [2], under 10%; in [3], under 10%; in test [4], under 10%; in [5] it was under 10%; in [6], under 10%. Also, the inhibition of growth at 10 µM in test [7] is under 10%; in test [8], under 10%; in test [9], under 10%; in [10], under 10%; in test [11], 11%; in [12], under 10%. In addition, the inhibition of growth at 10 µM in test [13] was under 10%; in test [14], under 10%; in [15], under 10%; in test [16] it was 13%; in [17] it was 19%; in test [18], under 10%. Also, the inhibition of growth at 10 µM is under 10% in test [19], under 10% in [20] and 15% in test [21].

For the origin of these results see ChEMBL document CHEMBL3259728, “Design, synthesis and biological evaluation of some novel substituted quinazolines as antitumor agents” (2014).
